Our source for the IC50 and Activity values is ChEMBL document CHEMBL1155352, “Antiparasitic activities of novel, orally available fumagillin analogs” (Bioorg Med Chem Lett, 2009).

The subject of assay [1] is Trypanosoma brucei. In words: Antiparasitic activity against Trypanosoma brucei 427 after 48 hrs. The class given is functional, organism-based.
Assay [2] relates to Plasmodium falciparum. In words: Antiparasitic activity against Plasmodium falciparum W2 infected in human erythrocytes after 72 hrs by FACS. The class given is functional, organism-based.
For assay [3], the system named is Entamoeba histolytica. In words: Antiparasitic activity against Entamoeba histolytica HMI:IMSS trophozoites after 60 hrs. Type of assay: functional, organism-based, HM-1:IMSS.
Assay [4] addresses Methionine aminopeptidase 2 (Homo sapiens) (UniProt P50579). In words: Inhibition of human MetAP2 assessed as residual activity at 800 nM after 8 hrs by Met-AMC based fluorescence assay. An outline of the steps:
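Human MetAP2 (80 nM) preincubated with compound at 800 nM for 8 h; remaining free enzyme activity then read by Met-AMC fluorescence and reported as residual activity.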

Assay [5] relates to Leishmania donovani. In words: Antiparasitic activity against Leishmania donovani at <100 ug/mL. The class given is functional, organism-based.
Assay [6] deals with Plasmodium falciparum. In words: Antiparasitic activity against Plasmodium falciparum D2 infected in human erythrocytes after 72 hrs by FACS. Type of assay: functional, organism-based. (In general: In flow cytometry, cells or beads pass a laser one at a time.)
Assay [7] deals with Plasmodium berghei. In words: Antiparasitic activity against Plasmodium berghei infected Swiss Webster mice (Mus musculus) assessed as protection against parasite infection at 25 mg/kg, subcutaneously administered every 12 hrs for 4 days measured after 12 days. The class given is functional, organism-based. Also noted: dose 25 mg/kg. An outline of the steps: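 P. berghei-infected mice, infected on Day 1, dosed subcutaneously with 25 mg/kg every 12 h; PBS-dosed controls. Survival followed over days post infection; each data point mean of triplicates.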

Where [8] appears, read: Trypanosoma brucei, 427, 48 h, read-out: IC50.
Where [9] appears, read: Plasmodium falciparum, W2, 72 h, read-out: IC50.
Setting [10] is: Entamoeba histolytica, HM-1:IMSS, 60 h, read-out: IC50.
[11] abbreviates: Plasmodium falciparum, D2, 72 h, read-out: IC50.

In brackets after ≈: the same amount, converted by molar mass. Activity calls are given as the source filed them. The calls are words filed in the database; no cut-off is given here.

The term IC50 denotes the concentration that gives 50% inhibition.

Chain of Methionine aminopeptidase 2 (Homo sapiens) (P50579 2-478 limits assumed): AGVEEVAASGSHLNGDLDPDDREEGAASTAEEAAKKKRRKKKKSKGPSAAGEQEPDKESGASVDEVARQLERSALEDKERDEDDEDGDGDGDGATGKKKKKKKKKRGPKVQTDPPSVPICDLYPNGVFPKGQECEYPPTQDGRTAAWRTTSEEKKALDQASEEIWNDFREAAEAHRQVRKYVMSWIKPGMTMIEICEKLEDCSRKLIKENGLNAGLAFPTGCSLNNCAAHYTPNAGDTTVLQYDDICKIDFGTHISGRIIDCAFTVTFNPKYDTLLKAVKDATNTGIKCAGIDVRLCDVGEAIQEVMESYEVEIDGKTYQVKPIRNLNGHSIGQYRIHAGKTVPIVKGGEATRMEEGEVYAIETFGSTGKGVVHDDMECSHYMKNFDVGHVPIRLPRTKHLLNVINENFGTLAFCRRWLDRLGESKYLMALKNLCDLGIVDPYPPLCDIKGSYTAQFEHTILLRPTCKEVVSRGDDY

`CO[C@@H]1[C@H](OC(=O)/C=C/C=C/C=C/C=C/C(=O)O)CC[C@]2(CO2)[C@H]1[C@@]1(C)O[C@@H]1CC=C(C)C` [FUMAGILLIN]: the IC50 was 26 µg/mL (≈ 56.7 µM) in assay [1] (setting [8]), 0.0996 µg/mL (≈ 0.217 µM) in assay [2] (setting [9]) and 0.005 µg/mL (≈ 0.0109 µM) in assay [3] (setting [10]).

Consider `CO[C@@H]1[C@H](OC(=O)N2CCC(C(=O)O)CC2)CC[C@]2(CO2)[C@H]1[C@@]1(C)O[C@@H]1CC=C(C)C`, for which the Activity in assay [4] was 8%. The outcome in assay [5] was inactive. The IC50 result in assay [1] (BLD = below limit of detection) is “BLD”; in assay [2] (setting [9]), 0.0367 µg/mL (≈ 0.0839 µM); in assay [3] (setting [10]) it was 0.087 µg/mL (≈ 0.199 µM).

As for `CO[C@@H]1[C@H](OC(=O)N[C@@H](C(N)=O)C(C)C)CC[C@]2(CO2)[C@H]1[C@@]1(C)O[C@@H]1CCC(C)(C)O`, the Activity in assay [4] was 90%. The outcome in assay [5] was inactive. The IC50 entry in assay [1] (BLD = below limit of detection), in assay [2] (BLD = below limit of detection) and in assay [3] (BLD = below limit of detection) was “BLD” in each case.

Consider `CO[C@@H]1[C@H](OC(=O)N[C@@H](C(=O)Nc2cccc(C(=O)O)c2)C(C)C)CC[C@]2(CO2)[C@H]1[C@@]1(C)O[C@@H]1CC=C(C)C`, for which the Activity in assay [4] turned out to be 4%. Further, the IC50 came to 0.136 µg/mL (≈ 0.25 µM) in assay [6] (setting [11]), 14 µg/mL (≈ 25.7 µM) in assay [1] (setting [8]) and 0.497 µg/mL (≈ 0.913 µM) in assay [3] (setting [10]). Moreover, the outcome in assay [5] was inactive.

`CO[C@@H]1[C@H](OC(=O)N[C@@H](C(=O)NCCC2CCCN2C)C(C)C)CC[C@]2(CO2)[C@H]1[C@@]1(C)O[C@@H]1CC=C(C)C` (some centres not stated): the Activity in assay [4] was determined as 5%. Further, the IC50 in assay [6] (setting [11]) was 0.0347 µg/mL (≈ 0.0648 µM); in assay [1] (setting [8]), 19 µg/mL (≈ 35.5 µM); in assay [3] (setting [10]), 1.39 µg/mL (≈ 2.59 µM). Also, the result in assay [5] was inactive. In assay [7], the outcome was Active.

For `CO[C@@H]1[C@H](OC(=O)N[C@H]2CN3CCC2CC3)CC[C@]2(CO2)[C@H]1[C@@]1(C)O[C@@H]1CC=C(C)C`, the outcome in assay [5] was inactive. The half-maximal inhibitory concentration (IC50) is 0.0394 µg/mL (≈ 0.0907 µM) in assay [2] (setting [9]) and 1.26 µg/mL (≈ 2.9 µM) in assay [3] (setting [10]).

Regarding `CO[C@@H]1[C@H](OC(=O)NN2CCOCC2)CC[C@]2(CO2)[C@H]1[C@@]1(C)O[C@@H]1CC=C(C)C`, the Activity in assay [4] came out at 6%. Also, in assay [5], the outcome was inactive. Also, the values for the IC50 in assay [1] (setting [8]), in assay [2] (setting [9]) and in assay [3] (setting [10]) were 28 µg/mL (≈ 68.2 µM), 0.00774 µg/mL (≈ 0.0189 µM) and 0.01 µg/mL (≈ 0.0244 µM), respectively.

In the case of `CO[C@@H]1[C@H](OC(=O)N[C@@H](C(=O)NCCCN(C)C)C(C)C)CC[C@]2(CO2)[C@H]1[C@@]1(C)O[C@@H]1CC=C(C)C`, the IC50 in assay [6] (setting [11]) came to 0.0263 µg/mL (≈ 0.0516 µM); in assay [1] (setting [8]), 25 µg/mL (≈ 49 µM); in assay [3] (setting [10]) it was 2.28 µg/mL (≈ 4.47 µM). In addition, the result in assay [5] was inactive.

In the case of `CO[C@@H]1[C@H](OC(=O)NC(C)(C)C(=O)N2CCN(Cc3ccccc3)CC2)CC[C@]2(CO2)[C@H]1[C@@]1(C)O[C@@H]1CC=C(C)C`, the results for the IC50 entry in assay [6] (BLD = below limit of detection), in assay [1] (BLD = below limit of detection) and in assay [3] (setting [10]) were “BLD”, “BLD” and 2.54 µg/mL (≈ 4.46 µM), respectively. For the same compound, the outcome in assay [5] was inactive.

On to `CO[C@@H]1[C@H](OC(=O)N[C@@H](C(=O)NN2CCCCC2)C(C)C)CC[C@]2(CO2)[C@H]1[C@@]1(C)O[C@@H]1CC=C(C)C`, for which the concentration for half-maximal inhibition (IC50) in assay [6] (setting [11]) is 0.0288 µg/mL (≈ 0.0567 µM); in assay [1] (setting [8]), 55 µg/mL (≈ 108 µM); in assay [3] (setting [10]), 0.0643 µg/mL (≈ 0.127 µM). For the same compound, the result in assay [5] was inactive.

For `CO[C@@H]1[C@H](OC(=O)NC(=O)CCl)CC[C@]2(CO2)[C@H]1[C@@]1(C)O[C@@H]1CC=C(C)C` [O-CHLOROACETYLCARBAMOYLFUMAGILLOL], the figures for the IC50 in assay [1] (setting [8]), in assay [2] (setting [9]) and in assay [3] (setting [10]) were 2.8 µg/mL (≈ 6.97 µM), 0.0123 µg/mL (≈ 0.0306 µM) and 0.026 µg/mL (≈ 0.0647 µM), respectively.

Take `CO[C@@H]1[C@H](OC(=O)NCc2ccc(C(=O)O)cc2)CC[C@]2(CO2)[C@H]1[C@@]1(C)O[C@@H]1CC=C(C)C`: the Activity in assay [4] turned out to be 3%. The outcome in assay [5] was Active. In addition, the IC50 in assay [1] (setting [8]) is 42 µg/mL (≈ 91.4 µM); in assay [2] (setting [9]), 0.0205 µg/mL (≈ 0.0446 µM); in assay [3] (setting [10]) it was 0.01 µg/mL (≈ 0.0218 µM).
